Most compounds without a hit are left out; they make up all but 3.8% or so of the library.
CSC inhib: blocks cancer stem cells; cancer stem cell-like cells viability, luminescence; inhibition, % at 7.5 µM; hit rate 1.1% among 300,000; AID 2717; in the data active means inhibition above about 75%; inconclusive means no clear call, values can overlap the other calls; tested in HMLE shEcad cells
Beta apoptosis: beta cell apoptosis inhibition; INS-1E cytokine-induced death, ATP luminescence, 48 h; percent of positive-control rescue, neutral wells zero; protection from apoptosis, % (no concentration beside the values); hit rate 0.8% among 300,000; AID 435005;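 active means Every replicate reaches about 75%, or at least half do and their mean reaches it too, limit read from the data; inconclusive means At least half of replicates reach the limit but their mean does not; inactive means Under half of replicates reach the limit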;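 further: 0% = cytokine-treated negative control wells and 100% = positive control rescue; higher means more ATP so stronger rescue from cytokine killing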
TMEM16A inh: mouse TMEM16A channel inhibition, primary screen; Q8BHY3; HEK293 TMEM16A/YFP iodide influx fluorescence, ionomycin; normalized B-score (activity score, 25-100; higher = stronger inhibition) at 10 µM; hit rate 1.2% among 310,000; AID 588511;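 active means ratio plate-corrected score three or more library SD toward inhibition, starting fluorescence score within five deviations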;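 further: score derived from kinetic fluorescence span divided by baseline fluorescence per well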
Target sequence (Q8BHY3 whole entry, looked up): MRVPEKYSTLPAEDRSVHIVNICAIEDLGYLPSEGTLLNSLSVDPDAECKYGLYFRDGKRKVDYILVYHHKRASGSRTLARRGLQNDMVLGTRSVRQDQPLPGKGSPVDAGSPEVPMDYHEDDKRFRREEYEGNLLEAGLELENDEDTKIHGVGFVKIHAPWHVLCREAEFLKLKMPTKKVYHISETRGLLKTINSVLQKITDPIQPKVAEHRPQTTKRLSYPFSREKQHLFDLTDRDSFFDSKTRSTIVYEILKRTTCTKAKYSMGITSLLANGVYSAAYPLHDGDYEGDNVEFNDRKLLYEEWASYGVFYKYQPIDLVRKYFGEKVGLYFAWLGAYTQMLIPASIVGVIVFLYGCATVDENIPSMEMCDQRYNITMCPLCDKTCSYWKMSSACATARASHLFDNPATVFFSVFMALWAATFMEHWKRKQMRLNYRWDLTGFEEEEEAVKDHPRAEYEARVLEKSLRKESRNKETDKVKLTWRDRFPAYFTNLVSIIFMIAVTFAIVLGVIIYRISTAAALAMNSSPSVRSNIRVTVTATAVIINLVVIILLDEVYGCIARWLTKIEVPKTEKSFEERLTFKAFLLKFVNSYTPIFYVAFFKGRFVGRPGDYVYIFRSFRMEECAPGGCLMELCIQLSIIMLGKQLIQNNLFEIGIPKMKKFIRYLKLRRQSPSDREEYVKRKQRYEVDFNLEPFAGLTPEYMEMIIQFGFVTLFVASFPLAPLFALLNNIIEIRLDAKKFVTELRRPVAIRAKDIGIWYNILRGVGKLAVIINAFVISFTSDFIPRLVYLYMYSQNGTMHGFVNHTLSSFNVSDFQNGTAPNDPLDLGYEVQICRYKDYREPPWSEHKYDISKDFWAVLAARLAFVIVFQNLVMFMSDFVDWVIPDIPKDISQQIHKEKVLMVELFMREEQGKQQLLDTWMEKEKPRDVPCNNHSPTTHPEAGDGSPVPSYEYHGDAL
MC4R antagonist: antagonists of human melanocortin 4 receptor (MC4R). P32245. MC4R-expressing cells, MTII-stimulated cAMP, LANCE TR-FRET. inhibition, % at 6.5 µM. hit rate 0.48% among 360,000. AID 540295;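 active means inhibition above its plate's cutoff, the mean of tested wells on that plate plus 3 SD, cut at about 29% in these data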;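 further: 0% = Melanotan II alone and 100% = Melanotan II plus saturating MCL0020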
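system = U2OS cells with stable human MC4R expression | also added = Melanotan II challenge after compound preincubation | dosing = one concentration, 6.5 µM nominal | incubation = compound 30 min, challenge 1 h, detection 1 h | measured by = TR-FRET with Eu-cAMP and labeled anti-cAMP, 671 nm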
TMEM16A act: activators or potentiators of mouse TMEM16A chloride channel; Q8BHY3; HEK293 TMEM16A/YFP-H148Q/I152L, iodide quench fluorescence; stronger effect = lower value; B-score at 10 µM; hit rate 0.3% among 340,000; AID 623877;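 active means fluorescence-ratio B-score plate-corrected deviation score at least 3 library SD below zero, with starting fluorescence score within 5 deviations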;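 further: channel opened by trigger with iodide after compound preincubation; score built on the fluorescence ratio of max minus min over baseline; more negative score means more quench and so TMEM16A activation or potentiation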
MC4R ag barr: agonists of human melanocortin 4 receptor (MC4R) beta-arrestin; P32245; U2OS MC4R beta-arrestin complementation, luminescence; percent of melanotan II response, DMSO zero; activation, % at 8.9 µM; hit rate 0.98% among 360,000;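 active means activation above a per-plate cutoff, the mean activation of sample wells on that plate plus 3 SD, cut at about 8% in these data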
Starred values were filed as active, the others as inactive; i = inactive; ? = inconclusive; nt = no result given.

SMILES | CSC inhib | Beta apoptosis | TMEM16A inh | MC4R antagonist | TMEM16A act | MC4R ag barr
Cc1onc(-c2ccccc2)c1C(=O)Nc1ncc([N+](=O)[O-])s1 | 48 | 66 | 100* | -3 | i | -2
CCC(C)c1ccccc1NC(=O)CN(C)CCOc1ccc(Cl)cc1 (stereo unspecified) | 12 | -3 | i | 18 | nt | 8.6*
Cc1cccc(C)c1NC(=O)c1ccc2sc([C@@H]3O[C@H](CO)[C@H](O)[C@H](O)[C@H]3O)nc2c1 | nt | nt | nt | 2 | nt | -2
Cc1cccc(C(=O)NC(=S)NNC(=O)c2ccccc2Cl)c1 | 12 | 7 | 100* | 14 | i | -4
Cc1ccc(NC2=C(N3CCCCC3)C(=O)c3ccccc3C2=O)cc1 | -1 | 76* | i | -3 | i | -2
C=C1CCN([C@@H](CC(C)C)C(=O)Nc2nc3ccc(Cl)cc3s2)S(=O)(=O)c2ccccc21 | 102* | 1 | i | 19 | i | -1
COc1cc(/C=C2/SC(=NCc3ccccc3)N(Cc3ccccc3)C2=O)ccc1O | 0 | -5 | i | 16 | i | -2
CCC(C)(C)NC(=O)COc1ccc(C(=O)c2ccccc2)cc1 | 7 | 5 | 25* | 5 | i | 1
CCN(CC)c1c(C)nc2ccc(C(=O)N3CCN(C(=O)c4ccco4)CC3)cn12 | nt | nt | nt | -3 | nt | -2
CCOc1ccccc1NC(=O)CSc1nc(=O)n(CCN2CCOCC2)c2c1CCCC2 | -8 | 0 | i | 4 | i | 1
CCCC(=O)NC(c1ccc(Cl)cc1Cl)c1ccc2cccnc2c1O (stereo unspecified) | 109* | 94* | i | -8 | i | -3
COc1cc(/C=c2\sc3n(c2=O)CCCN=3)ccc1O | 8 | -1 | i | -11 | i | -1
CCCCN(C)CC(O)Cn1cc(/C=C/C(=O)c2ccc(C)cc2)c2ccccc21 (stereo unspecified) | 82* | 10 | i | -2 | i | 13*
CC(C)[C@H](NC(=O)c1c(F)cccc1F)C(=O)Nc1cccc(Br)c1 | 5 | -1 | i | -1 | i | 8.6*
C[C@@]12CCC=C[C@H]1[C@H](c1ccc3ccccc3c1)N(Cc1ccccc1)C2=O | 86* | -8 | i | 0 | i | 1
Cn1nnc2cc(NC(=O)Nc3ccccc3F)ccc21 | nt | nt | nt | 9 | nt | 0
CN(C(=O)CSc1nnc(-c2ccco2)n1C)C1CCCCC1 | nt | nt | nt | -3 | i | -2
O=C(CNC(=O)/C(=C\c1ccc(F)cc1)NC(=O)c1ccccc1)OCc1ccccc1 | -1 | -5 | i | 44* | i | 0
COc1ccc(C(=O)C2CCCN(C(=O)c3csc(SC)n3)C2)cc1F (stereo unspecified) | nt | nt | nt | -4 | nt | 1
Nc1ncnc2c1ncn2[C@@H]1O[C@H](CNC(=O)[C@@H]2CCC(=O)N2)[C@@H](O)[C@H]1O | nt | nt | nt | 3 | nt | 0
O=[N+]([O-])c1ccc(-n2cnc3ccccc32)c([N+](=O)[O-])c1 | -6 | 118* | i | 0 | i | -2
O=C(CCCCCNC(=O)N1CCn2c1nc1ccccc12)NCCc1ccccc1 | -10 | -7 | i | 7 | i | -1
COc1ccc2cc(C(=O)NCc3ccccc3CN3CCCC3)ccc2c1 | 16 | 15 | nt | 5 | i | 1
Cc1ccc(Nc2nc(N)c([N+](=O)[O-])c(NCc3ccco3)n2)cc1C | 84* | 7 | i | 4 | i | 0
Cc1ccc(NC2=C/C(=N/S(=O)(=O)c3cccs3)c3ccccc3C2=O)cc1C | 20 | 80* | i | -4 | i | 1
SMILES | CSC inhib | Beta apoptosis | TMEM16A inh | MC4R antagonist | TMEM16A act | MC4R ag barr
CCN(CC)C(=O)c1cccc(NC(=O)CCc2nc3sc4c(c3c(=O)[nH]2)CCCC4)c1 | nt | nt | nt | 4 | i | -3
Cc1onc(-c2c(Cl)cccc2Cl)c1C(=O)NNc1ccccc1 | 91* | -3 | i | 8 | i | 0
Nc1ccc(C(=O)Nc2ccc(OC(F)(F)C(F)F)c(NC(=O)c3ccc(N)cc3)c2)cc1 | nt | 0 | i | 2 | i | -1
CSCCC(=O)N1CCCC(N(C)CCc2ccccc2)C1 (stereo unspecified) | 10 | 0 | i | 8 | i | -1
O=C(Cc1cccc2ccccc12)Nc1ccc(OC(F)F)c(Cl)c1 | 11 | -10 | i | 5 | i | 4
O=C(NCc1ncc(C(F)(F)F)cc1Cl)Nc1ccccc1 | -5 | -5 | i | -1 | i | 1
O=C(Nc1ccc(Cl)c(Cl)c1)Nc1nccs1 | 95* | 19 | i | -25 | i | -1
Cc1ccc(NC(=O)C2CCN(S(=O)(=O)c3ccc4c(c3)C(C)(C)C(=O)N4C)CC2)c(C)c1 | 2 | 12 | i | 3 | i | 0
CC[C@H](C)[C@H]1O[C@]2(CC[C@@H]1C)C[C@@H]1C[C@@H](CC=C(C)[C@@H](O[C@H]3C[C@H](OC)[C@@H](O[C@H]4C[C@H](OC)[C@@H](O)[C@H](C)O4)[C@H](C)O3)[C@@H](C)C=CC=C3CO[C@@H]4[C@H](O)C(C)=C[C@@H](C(=O)O1)[C@]34O)O2 | 103* | 87* | 25* | 4 | i | 2
O=P(c1ccccc1)(c1ccccc1)c1nc(-c2ccc(Cl)cc2)oc1N1CCOCC1 | -5 | -10 | i | 2 | i | 1
COc1cccc(-c2noc(-c3ccc(Cl)nc3)n2)c1 | -22 | nt | i | -10 | i | 8.7*
Cc1ccc(S(=O)(=O)N2CCN(S(=O)(=O)N3CCCCC3)CC2)cc1C | -12 | -2 | i | 2 | i | 0
Cc1nn(-c2ccccc2)c(C)c1/C=N/n1c(-c2ccc(C(C)(C)C)cc2)n[nH]c1=S | 80* | 2 | i | 6 | i | -2
Oc1ccc(Cl)cc1CNc1cnc2ccccc2c1 | 59 | nt | i | 14 | i | 4
O=C(NCCN1CCN(c2ccccc2)CC1)Nc1ccccc1Br | 6 | -1 | i | 15 | i | -1
CC1(C)CC(=O)C=C(c2ccc(COC(=O)c3cccc(C(F)(F)F)c3)cc2)C1=O | nt | nt | nt | 9 | nt | 1
O=[N+]([O-])c1cc(F)cc(F)c1Nc1cc(F)cc(F)c1 | nt | nt | nt | 0 | i | 0
O=S(=O)(c1ccc(=S)[nH]c1)N1CCCC1 | -10 | -34 | nt | 4 | i | 0
CC1=CC[C@@]23CCCN2C(=O)CCC[C@H]3C1 | nt | nt | nt | -5 | i | -2
CCCCn1c(=N)n(CC(=O)c2ccc(Br)s2)c2ccccc21 | 36 | 83* | i | -3 | i | 4
N#C/C(=C\c1ccc(O)c(O)c1)C(=O)Nc1ccccc1 | 35 | -6 | i | 7 | -5.2* | 0
Oc1ccc(N2CCN(c3nc(-c4cccs4)nc4ccccc34)CC2)cc1 | 87* | -1 | i | 12 | i | -1

Bioassay records (PubChem)
